Measurements collected from several papers.
Each line is one published result; the experiments were not run side by side.
Cell line: MDA-MB-231
Effect on: cell growth or viability

C[C@@H]1CC[C@@H]([C@@](O)(CNCc2ccccc2)COCc2ccc(F)cc2)[C@H](OCc2ccc(F)cc2)C1 — inhibition (MTT; 30 µM, 72 h): 98.8%
CCc1c(C)c2ccc(OCC(=O)NN=Cc3ccc([N+](=O)[O-])cc3)cc2oc1=O — viability (MTT; 250 µg/mL): 17.3%
Cc1cc(NC(=O)C=Cc2ccccc2)cc(-c2ccnc(N3CCC(CO)CC3)c2)c1 — inhibition (MTT; 5 µM): 59.8%
CC(=NNC(=O)COc1ccc2c(C)c(Cc3ccccc3)c(=O)oc2c1C)c1ccc(Br)cc1 — viability (MTT; 250 µg/mL): 22.8%
C=C(C)[C@@H]1CC[C@@H](C)C[C@H]1OCc1ccccc1 — inhibition (MTT; 10 µM, 72 h): 21.9%
C=CC(=O)NC1CCN(c2ncc3ncnc(Nc4ccc(Oc5ccc6c(c5)ncn6C)c(C)c4)c3n2)CC1 — EC50: 328 nM
O=C(/C=C/c1cccc(F)c1)Nc1cc(-c2ccnc(N3CCC(O)CC3)c2)ccn1 — inhibition (MTT; 5 µM): 75.8%
C[C@@H]1CC[C@@H]([C@](C)(O)Cn2cnc3ccccc32)[C@H](OCc2ccccc2)C1 — inhibition (MTT; 30 µM, 72 h): 83.2%
O=C(CCc1ccccc1)Nc1cc(-c2ccnc(N3CCC(O)CC3)c2)ccn1 — inhibition (MTT; 5 µM): 78.9%
C=CCOc1ccc2c(C)c(CC)c(=O)oc2c1C — viability (MTT; 31.25 µg/mL): 99.7%
COc1cc2c3c(n(CCCNCCO)c(=O)c2cc1OC)-c1nc2c(cc1C3=O)OCO2 — IC50 (MTS; 72 h): 806 nM
COc1ccc(CNC[C@](O)(COCc2ccc(OC)cc2)[C@@H]2CC[C@@H](C)C[C@H]2OCc2ccc(OC)cc2)cc1 — inhibition (MTT; 30 µM, 72 h): 98.8%
O=C(C=Cc1ccccc1)Nc1cc(-c2ccnc(N3CCC(O)CC3)c2)ccn1 — inhibition (MTT; 5 µM): 80.3%
CCc1c(C)c2ccc(OCC=Cc3ccccc3)c(C)c2oc1=O — viability (MTT; 125 µg/mL): 87.1%
COc1ccc(CNC[C@@](C)(O)[C@@H]2CC[C@@H](C)C[C@H]2OCc2ccccc2)cc1 — inhibition (MTT; 10 µM, 72 h): 45.7%
O=C(O)c1cccnc1Nc1cccc(C(F)(F)F)c1 — GI50 (SRB; 48 h): > 30000 nM
Cc1c(Cc2ccccc2)c(=O)oc2c(C)c(OCC(=O)NN=Cc3ccccc3)ccc12 — viability (MTT; 125 µg/mL): 8.96%
Nc1ccccc1NC(=O)c1ccc(CNc2ccc(NC3=C(Cl)C(=O)c4cccnc4C3=O)cc2)cc1 — IC50 (MTT; 48 h): 1070 nM
CCNC(=S)NNC(=O)COc1ccc2c(C)c(CC)c(=O)oc2c1C — viability (MTT; 62.5 µg/mL): 84.5%
C[C@@H]1CC[C@@H]([C@@](O)(CNCc2cccc3ccccc23)COCc2ccccc2)[C@H](OCc2ccccc2)C1 — inhibition (MTT; 10 µM, 72 h): 83%
